Bioassay records as filed in PubChem.
RGS4 pot = RGS4 potentiation or activation. B-score at 10 µM. actives 0.92% (n = 310,000). AID 463111. HEK293 M3R/inducible RGS4, carbachol calcium flux Fluo4; stronger effect = lower value;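 active = B-score of the integrated calcium signal more than 4 SD below the library mean, with starting fluorescence not abnormally high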;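 note: negative B-score means reduced calcium response which marks RGS4 activation or potentiation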
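Assay system: Inducible-RGS4 HEK293 cells carrying M3 receptor | Schedule: Compound preincubation 20 min at room temperature before agonist | Signal: Kinetic calcium fluorescence imaging with Fluo4-AM dye, 2 µM | Read-out basis: B score from integrated fluorescence ratio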
MrgX1 antag = antagonists of human MrgX1 receptor; MRGX1-HEK293 calcium flux, Fluo-4, BAM8-22 antagonism; stronger effect = lower value; B-score at 10 µM; Q96LB2; actives 1.3% (n = 310,000);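 active = calcium-response B-score plate-corrected more than 3 library SD below zero, starting fluorescence within 5 deviations, no agonist response on first addition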;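 note: peak minus trough fluorescence over baseline after final BAM8-22 challenge near maximal dose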
Target sequence (Q96LB2 whole entry, looked up): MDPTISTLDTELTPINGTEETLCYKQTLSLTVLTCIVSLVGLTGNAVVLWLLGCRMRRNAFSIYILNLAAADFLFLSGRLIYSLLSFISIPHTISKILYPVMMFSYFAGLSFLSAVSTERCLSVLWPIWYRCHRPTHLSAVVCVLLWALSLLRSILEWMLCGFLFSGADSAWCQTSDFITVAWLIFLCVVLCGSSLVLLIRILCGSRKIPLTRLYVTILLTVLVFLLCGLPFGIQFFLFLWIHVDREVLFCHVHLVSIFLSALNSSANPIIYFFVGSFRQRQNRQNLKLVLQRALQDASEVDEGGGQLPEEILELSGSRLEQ
MrgX1 allo act = allosterically activates human MrgX1 receptor signaling. actives 0.63% (n = 310,000). MrgX1-HEK293, Fluo-4 calcium flux, FDSS; stronger effect = higher value. Q96LB2. B-score at 10 µM;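 active = plate-corrected calcium response at least 3 library SD above typical, normal starting fluorescence, not activating the receptor alone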;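 note: compound read alongside a low EC10 to EC30 dose of BAM8-22 agonist; peak minus trough fluorescence over baseline measured at the second addition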
MrgX1 ag = human MrgX1 receptor agonism, primary screen. Q96LB2. MrgX1-HEK293 cells, Fluo-4 calcium fluorescence, agonist mode; stronger effect = higher value. B-score at 10 µM. actives 0.44% (n = 310,000);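 active = calcium response B-score plate-corrected fluorescence ratio at least 3 library SD, with starting fluorescence B-score inside 5 SD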
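Test system: Stable human MrgX1 HEK293 cell line | Schedule: Overnight plating before 1 h dye loading | Read-out basis: Baseline-normalised fluorescence change ratio, B-scored | Detection: Kinetic calcium dye fluorescence, Fluo-4 NW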
RGS4 inh = human RGS4 inhibition | P49798 | HEK293 M3R/RGS4 inducible, Fluo-4 calcium flux; stronger effect = higher value; triggered by carbachol at its EC20 | B-score at 10 µM | actives 0.45% (n = 310,000) | AID 463165;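 active = B-score, a plate-corrected calcium signal, over three deviations above library mean, with baseline fluorescence within five deviations of library mean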;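 note: RGS4 expression induced by doxycycline in cells with stable M3 receptor; B-score is computed from the integrated fluorescence ratio over baseline after carbachol; higher B-score means a larger calcium signal and so more RGS4 inhibition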
Target sequence (P49798 whole entry, looked up): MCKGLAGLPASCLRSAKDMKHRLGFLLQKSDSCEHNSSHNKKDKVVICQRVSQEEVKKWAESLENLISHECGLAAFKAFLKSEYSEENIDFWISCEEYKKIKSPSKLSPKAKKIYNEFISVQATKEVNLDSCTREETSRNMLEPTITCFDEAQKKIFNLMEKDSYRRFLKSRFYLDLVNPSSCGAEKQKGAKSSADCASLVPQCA
RGS4 activ val = confirmation of RGS4 activators | shares compounds with RGS4 pot | HEK293 M3R/RGS4 inducible, carbachol calcium flux Fluo4 | inhibition, % at 10 µM | actives 89% (n = 1,100) | AID 602282;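 active = inhibition above 3 SD of the buffer control wells, cut at about 41% in these data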;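 note: signal is the integrated peak-minus-minimum Fluo4 fluorescence over baseline ratio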
RGS4 act ctr = counter-screen for RGS4 activators: effect in non-induced cells; shares compounds with RGS4 pot; HEK293 M3R non-induced RGS4, Fluo4 calcium flux; after carbachol challenge at its EC90; inhibition, % at 10 µM; actives 82% (n = 1,100); AID 602283;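 active = inhibition exceeding 3 SD of buffer-only control wells, cut at about 26% in these data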;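 note: percent drop in integrated peak-minus-baseline over baseline Fluo4 ratio after carbachol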
A number is an active result; - = inactive; . = not tested or not shown. Rows were chosen to be rich in hits. Some 3.5% of all compounds tested hit in one or more screens of this group.

SMILES	RGS4 pot	MrgX1 antag	MrgX1 allo act	MrgX1 ag	RGS4 inh	RGS4 activ val	RGS4 act ctr
CC(C)(C)c1ccc(OCCNC(=S)Nc2ccccc2)cc1	-	-	-	-	-	.	.
Cc1ccc(-c2nn(Cc3ccccc3)cc2/C=C/C(=O)O)cc1	-	-	-	-	-	.	.
Cc1ccccc1-c1nn2c(-c3ccccc3)nnc2s1	-7.7	-	-	-	-	-	-
O=C1COc2ccc(S(=O)(=O)NCCc3ccccc3)cc2N1	-	-	-	-	-	.	.
COc1ccccc1N1C(=O)c2ccccc2NC1c1ccc(O)cc1 (centres undefined)	-	-	-	-	-	.	.
O=C(NCc1ccccn1)C1CCN(Cc2cnn(-c3ccccc3)c2-n2cccc2)CC1	-	-	-	-	-	.	.
CCC1=C(OC(=O)N(CC)CC)N2C(=O)OC(=NCCc3c[nH]c4ccccc34)[C@]2(Cc2ccccc2)[C@H]2C1=CC[C@H]1C(=O)N(CC)C(=O)[C@H]12	-	-	-	-	-	.	.
CC(=O)c1ccc(NC(=O)CO/N=C(\C)c2cccs2)cc1	-	-	-	-	-	.	.
Cc1ccc(C(=O)Nc2cccc3cccnc23)cc1Br	-	-	-	-	-	.	.
Nc1c(C(=O)OCC2CCCO2)c2nc3ccccc3nc2n1C1CCCC1 (centres undefined)	-	-	-	-	-	.	.
CC(C)(C)c1cc2ncnc(N3CCCCC3)c2s1	-	-	-	-	-	.	.
Cc1cc(-n2nc(C)cc2C)nc(NS(=O)(=O)c2ccccc2Cl)n1	-	-	-	-	-	.	.
Cc1cc(NC(=O)CSc2nnc(-c3cccs3)n2N)no1	-	-	-	-	-	.	.
CC(=O)C1=C(O)C(=O)N(c2ccc(Br)cc2)C1c1cccc(F)c1 (centres undefined)	-	-	-	-	-	.	.
Cc1nn(C(C)C)c(C)c1CN1CCCC(C(=O)c2cccc(OC(C)C)c2)C1 (centres undefined)	-8.4	-	-	-	-	70	84
Cc1ccc(OCc2cc(C(=O)N3CCc4sccc4C3)no2)cc1C	-7.7	-	-	-	-	81	44
N#C/C(=N\Nc1ccccc1F)C(=N)N1CCCCC1	-	-	-	-	-	.	.
Cc1ccc(NS(=O)(=O)c2ccc3c(c2)NC(=O)CCS3)c(Cl)c1	-	-	-	-	-	.	.
CCOC(=O)c1nnn(-c2nonc2N)c1-c1ccc(C)cc1	-	-	-	-	-	.	.
Cc1ccc(S(=O)(=O)N2CCN(C(=O)c3cc4c(C)nn(-c5ccccc5C)c4s3)CC2)cc1	-8.5	-	-	-	-	83	34
COc1ccc(/C=N/c2c(-c3ccc(OC)cc3)nc3n2CCS3)cc1	-	-	-	-	-	.	.
COc1cccc(OC)c1OCCNCC1CSc2ccccc2O1 (centres undefined)	-8.1	-	-	-	-	-	-
CC(=O)c1cccc(CN2CCCC(C(=O)c3ccc4c(c3)OCO4)C2)c1 (centres undefined)	-8.3	-	-	-	-	74	26
O=C(c1ccc2c(c1)OCO2)C1CCCN(C2CCN(CCc3ccccc3)CC2)C1 (centres undefined)	-13	-	-	-	-	87	55
COc1ccc(CC(=O)Nc2nc(-c3ccc(F)c(F)c3)cs2)cc1	-9.97	-	-	-	-	92.5	96.3
SMILES	RGS4 pot	MrgX1 antag	MrgX1 allo act	MrgX1 ag	RGS4 inh	RGS4 activ val	RGS4 act ctr
O=C(CNC1CCCCCC1)Nc1ccc(S(=O)(=O)NC2CC2)cc1	-7.7	-	-	-	-	64	84
COc1ccc(S(=O)(=O)N2CCC(N3CCN(Cc4ccccc4)CC3)CC2)cc1	-8	-	-	-	-	86	50
COc1ccc(-c2csc3ncnc(N4CCN(c5ccccc5OC)CC4)c23)cc1	-8.6	-	-	-	-	86	49
O=C(CNCCC1=CCCCC1)Nc1ccc(N2CCCCCC2)cc1	-10.4	-	-	-	-	94.0	91.8
CCCc1nc(SCC(=O)c2ccccc2)c2c(=O)n(C)c(=O)n(C)c2n1	-7.8	-	-	-	-	94	91
CSc1n[nH]c(NC2=CC(=O)CCC2)n1	-7.66	-	-	-	-	-	-
CC1CN(S(=O)(=O)c2ccc(C(=O)NCCCn3ccnc3)cc2)CC(C)O1 (centres undefined)	-	-	-	-	-	.	.
Cc1ccccc1-c1n[nH]c(=S)n1/N=C/C=C/c1ccco1	-8	-	-	-	-	89	44
COCCNC(=O)c1ccccc1NC(=O)C1COc2ccccc2O1 (centres undefined)	-	-	-	-	-	.	.
CCOc1ccccc1N1CCN(C(=O)c2ccncc2)CC1	-	-	-	-	-	.	.
CCCc1ccc(-c2cc(C(=O)N3CCN(c4ccccn4)CC3)c3ccccc3n2)cc1	-12	-	-	-	-	52	-
Cc1nc(-c2ccc(S(=O)(=O)Oc3ccc(Cl)cc3Cl)s2)cs1	-8.42	-	-	-	-	89.0	70.8
CN(CC(=O)Nc1cccc(F)c1)CC(=O)Nc1cccc(S(=O)(=O)N2CCCCCC2)c1	-7.66	-	-	-	-	62.5	32.8
COc1ccc(-c2cc(C(=O)N3CCN(c4ccccc4O)CC3)c3ccccc3n2)cc1OC	-7.7	-	-	-	-	92	82
COc1cc2c(cc1Cl)/C(=C\CCN(C)C)c1ccccc1S2	-9.7	-	-	-	-	92	67
CCc1ccc(NCCC(=O)c2ccc(Cl)cc2)cc1	-	-	-	-	-	.	.
CCC(C)NCCOc1ccc(C(C)(C)c2ccccc2)cc1 (centres undefined)	-7.78	-	-	-	-	79.0	33.8
CCOc1ccc(N=C2NC(=O)C(CC(=O)Nc3ccccc3)S2)cc1 (centres undefined)	-	-	-	-	-	.	.
CSc1nc2ccccc2cc1/C=C(\C#N)c1ccccc1	-	-	-	-	-	.	.
O=C(Nc1ccc(Cl)c(S(=O)(=O)N2CCOCC2)c1)c1ccc(OCC2CCCO2)cc1 (centres undefined)	-11	-11	-	-	-	94	79
O=C(CSc1ccc(Cl)cc1)Nc1cccc(-c2nc3ncccc3o2)c1	-8.7	-	-	-	-	92	92
CSc1ccc(S(=O)(=O)N2CCN(Cc3ccc4c(c3)OCO4)CC2)cc1	-9.9	-	-	-	-	92	91
O=C(O)c1cc(-c2ccc(Cl)cc2)n(-c2ccccc2)n1	-	-	-	-	-	.	.
COc1ccc(CNC(=O)COC(=O)CCCOc2ccc(Cl)cc2Cl)cc1	-	-	-	-	-	.	.
CC/C(CC(C)(C)c1ccccc1)=N\O	-	-	-	-	-	.	.
COc1cccc(OCCn2cc(C(=O)c3ccco3)c3ccccc32)c1	-10.7	-	-	-	-	90.0	50.3
CCOCCN1CCN(c2c(CC)c(C)nc3cc(-c4cc(OC)cc(OC)c4)nn23)CC1	-7.7	-	-	-	-	58	31
